From PubChem BioAssay
STEP block: blocks human striatal-enriched tyrosine phosphatase; P54829; inhibition, % at 20 µM; 0.25% of 360,000 active; recombinant STEP, OMFP fluorogenic substrate, fluorescence;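 active = inhibition at 20 µM, scaled per plate between control wells, above about 37%, limit read from the data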;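 also: 0% = DMSO with enzyme and substrate and 100% = substrate only without enzyme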
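Measure: Control-normalized % inhibition with plate pattern correction | Test system: STEP phosphatase, cell-free reaction | Medium: pH 6.0 Bis-Tris with DTT and Tween 20 | Technique: Fluorescence, 480/540 nm | Times: Reaction 20 min, ambient temperature | Doses: Single compound dose of 20 µM, 1% DMSO final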
HKDC1 inh: inhibitors of human hexokinase HKDC1; AID 493160; 0.16% of 340,000 active; recombinant HKDC1, G6PDH/diaphorase resazurin coupled fluorescence; Q2TB90; inhibition, % at 20 µM;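 active = inhibition above about 35% when tested at 20 µM, limit read from the data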;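 also: plate controls were DMSO wells with enzyme for no effect and DMSO wells lacking enzyme for full effect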
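Assay system: recombinant HKDC1 hexokinase; detection: coupled resazurin fluorescence, excitation 525 nm, emission 613 nm; benchmarks: DMSO-plus-enzyme-mix negative control, buffer-substituted positive control; compound dosing: single 20 µM dose; schedule: 90 min at room temperature in dark; also added: glucose plus 1 mM ATP as hexokinase substrates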
LMPTP inh: LMPTP (human) inhibition; recombinant LMPTP-A, OMFP fluorogenic substrate, fluorescence intensity; inhibition, % at 20 µM; 0.22% of 360,000 active; P24666;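 active = compounds that cut the enzyme signal by at least half of the control window in the single-dose screen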;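 also: plate controls were DMSO wells with enzyme plus substrate for no effect and substrate without enzyme for full effect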
Target sequence (P24666 whole entry, looked up): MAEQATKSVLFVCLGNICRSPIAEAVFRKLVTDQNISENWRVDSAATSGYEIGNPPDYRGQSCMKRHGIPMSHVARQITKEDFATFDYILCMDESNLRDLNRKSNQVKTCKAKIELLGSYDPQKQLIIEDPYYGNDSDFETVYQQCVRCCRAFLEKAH
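Test system – LMPTP-A phosphatase enzyme · Quantity – 0.625 nM LMPTP-A final · Reagent – OMFP substrate, 400 µM final · Dosing – one test concentration per compound, 20 µM, with 3% DMSO overall · Timing – 50 min enzyme reaction at room temperature, protected from light · Detection – fluorescence intensity · Controls – substrate-only low control, DMSO enzyme-plus-substrate high control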
Scp-1 inhibitor: Scp-1 (human) phosphatase inhibition; Q9GZU7; Recombinant Scp1, phosphopeptide, malachite green phosphate absorbance; inhibition, % at 20 µM; 0.88% of 340,000 active; AID 493091;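 active = inhibition above about 50% at 20 µM, limit read from the data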;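 also: plate controls were DMSO wells with enzyme for no effect and wells lacking enzyme for full effect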
Target sequence (Q9GZU7 76-261 limits assumed): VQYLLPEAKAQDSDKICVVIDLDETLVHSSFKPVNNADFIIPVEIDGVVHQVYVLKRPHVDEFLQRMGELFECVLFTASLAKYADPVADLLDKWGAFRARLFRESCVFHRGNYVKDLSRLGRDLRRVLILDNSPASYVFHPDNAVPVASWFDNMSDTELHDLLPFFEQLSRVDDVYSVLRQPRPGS
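Incubation: 45 min enzyme reaction at room temperature / System: truncated SCP-1 phosphatase (76-261aa) / Reagent: Phospho 17-mer peptide substrate / Buffer or medium: Acidic Tris acetate buffer with magnesium and detergent / Signal: absorbance at 630 nm / Doses: one concentration, 20 µM, with 1.0% DMSO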
SUMO1 PPI mod: modulators of human SUMO1-mediated protein-protein interactions | SUMO1 binding to a labelled peptide, TR-FRET, 1 h | inhibition, % at 20 µM | 0.33% of 360,000 active | P63165; in the data active = inhibition above about 37%
Target sequence (P63165 whole entry, looked up): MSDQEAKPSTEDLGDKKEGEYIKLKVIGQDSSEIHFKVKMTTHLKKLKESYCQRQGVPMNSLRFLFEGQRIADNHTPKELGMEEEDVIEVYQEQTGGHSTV
DNMT1 inh: inhibitors of human DNMT1. DNMT1 molecular beacon, Hinp1I cleavage, fluorescence. AID 588458. 0.83% of 360,000 active. inhibition (reported as % activation of signal), % at 10 µM; in the data active = inhibition above about 50%
Beacon interf DR: counter-screen for DNMT1 inhibitors: spectral interference, dose response | molecular beacon fluorescence | AID 602382 | shares compounds with DNMT1 inh | 200 tested, under 10 active | IC50, µM; call rule not given here
DNMT1 confirm: confirmation of human DNMT1 inhibitors. shares compounds with DNMT1 inh. DNMT1 molecular beacon HinP1I cleavage, fluorescence. inhibition, % at 10 µM. 8% of 2,300 active. AID 602385;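 active = average inhibition of at least 30% in the single-concentration confirmation test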
DNMT1 interf: counter-screen for DNMT1 inhibitors: spectral interference; activation (fluorescence interference), % at 10 µM; DNMT1 molecular beacon spectral interference counterscreen, fluorescence 485/520; AID 602387; shares compounds with DNMT1 inh; 1% of 2,300 active;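 active = activation of at least 30% at 10 µM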;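 also: DNMT1 catalytic domain with a HinP1I cleavage step and a FAM/dabcyl DNA beacon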
An asterisk follows results filed as active; . = no result given. A selection: hits, their analogues and other compounds. The true share with any hit is near 1.8%.

SMILES	STEP block	HKDC1 inh	LMPTP inh	Scp-1 inhibitor	SUMO1 PPI mod	DNMT1 inh	DNMT1 confirm	DNMT1 interf	others
C[C@@H]1CN([C@@H](C)CO)C(=O)CCCn2nncc2CO[C@@H]1CN(C)S(=O)(=O)c1ccc(Oc2ccccc2)cc1	0.1	.	-1.6	.	6.2	4.6	.	.
CCOc1cccc2cc(-c3cn4cc(C)ccc4n3)c(=O)oc12	-0.6	6.5	18.7	-0.7	-20.4	70.4*	1.4	-4.7
Cc1cccc(NC(=O)NCc2ccc3c(c2)cc(C)n3C)c1	-2.5	2.2	4.6	-6.0	-45.1	57.3*	-0.5	0.8
O=Cc1ccc(-c2ccccc2C(=O)O)o1	-3.4	-1.4	1.5	5.2	-2.5	6.3	.	.
Cc1nc2ccccn2c(=O)c1CCN1CCC(C(=O)c2ccc(F)cc2)CC1	0.5	-5.1	-1.7	-14.5	-11.0	-0.4	.	.
O=S(=O)(Cc1noc(-c2ccc(Cl)cc2)n1)Cc1ccco1	5.6	4.0	27.0	15.1	3.4	83.0*	0.6	3.2
C=CCn1c(SCc2nc3sc4c(c3c(=O)[nH]2)CCCC4)nc2ccccc2c1=O	-2.1	-2.8	0.2	-10.3	-0.4	54.8*	0.4	-8.5
C=C(C)[C@@H]1CC[C@]2(C(=O)O)CC[C@]3(C)C(CCC4[C@@]5(C)CC[C@H](O)C(C)(C)C5CC[C@]43C)C12 (some centres undefined)	3.6	-0.2	-0.1	-4.0	2.7	60.1*	-0.8	-15.9
COC(=O)/C=C1\OC(C2CC2)c2ccccc21 (centres undefined)	.	.	-1.8	.	1.7	.	.	.
COc1ccc2nc(COC(=O)c3cccc([N+](=O)[O-])c3)c(C(C)=O)[n+]([O-])c2c1	-0.5	1.7	1.2	-7.0	-6.5	-5.6	.	.
O=C(COC(=O)c1ccc(NC(=O)C2CC=CCC2C(=O)O)cc1)c1ccccc1 (centres undefined)	0.3	-1.4	0.0	4.5	14.7	6.5	.	.
Cc1sc2nc(SCC(=O)N(C)Cc3ccccc3)n(-c3ccccc3)c(=O)c2c1C	5.0	0.2	4.9	-11.2	-1.8	70.4*	-1.1	-5.3
Cc1ccc(S(=O)(=O)N(CC(=O)N/N=C/c2cccc(Cl)c2)c2cccc3cccnc23)cc1	7.9	-1.2	2.4	-3.1	0.9	52.6*	2.5	6.4
NC(=O)c1nsc(C(=O)N(c2ccccc2)C(C(=O)NC2CCCC2)c2cccs2)c1N (centres undefined)	-2.6	-3.5	9.8	1.8	-2.8	53.7*	6.5	-0.5
CCN1CCN(Cc2ccc(NC(=O)c3ccc(C)c(NC(=O)c4ccno4)c3)cc2C(F)(F)F)CC1	0.4	4.5	-3.1	-0.5	5.4	-3.0	.	.
CCOC(=O)CCCN(c1[nH]c(C)c(C)c1C#N)S(=O)(=O)c1ccc(C)cc1	-1.7	.	-0.8	.	2.5	-3.1	.	.
CC(c1ccccc1)N1CCC(CNC(=S)Nc2cccc(Cl)c2)C1 (centres undefined)	3.7	-2.9	0.6	-5.4	1.7	-2.0	.	.
O=C(Nc1cccc(Cl)c1)c1nc[nH]c1C(=O)NCCCCNC(=O)c1[nH]cnc1C(=O)Nc1cccc(Cl)c1	-0.3	6.8	-0.9	-8.2	-6.2	52.7*	5.0	2.4
N#Cc1c2nc3ccccc3nc2n2cc(NC(=O)c3ccc(F)cc3)ccc12	16.0	12.3	45.3	12.3	22.7	103.1*	3.2	-6.4
O=C(O)C(c1ccccc1)N1C(=O)/C(=C\c2ccc(-c3ccc(Br)cc3)o2)SC1=S (centres undefined)	10.6	11.1	64.7*	19.8	90.8*	92.7*	93.0*	-1.6	Beacon interf DR=47.4*
CC1CCN(C(=O)c2ncn3c2c(=O)[nH]c2cccnc23)CC1	-3.3	.	-0.9	.	1.0	0.0	.	.
Cc1ccc(OCC(=O)Nc2nnc(S(=O)(=O)N3CCC(C)CC3)s2)cc1	2.0	8.2	6.7	3.1	2.6	57.8*	-0.7	-2.9
Cc1oc(-c2ccc(Cl)cc2)cc1-c1nn2c(-c3ccoc3C)nnc2s1	-0.6	0.0	8.5	44.8	20.5	93.2*	4.9	1.2
COC(=O)c1cc(=O)nc2sc3ccccc3n12	-2.6	-0.6	0.0	-0.4	1.8	4.1	.	.
CCN(C(=O)COC(=O)CCn1c(C)csc1=O)c1c(N)n(Cc2ccccc2)c(=O)[nH]c1=O	-0.8	-2.4	-1.1	-6.1	-0.6	5.2	.	.
SMILES	STEP block	HKDC1 inh	LMPTP inh	Scp-1 inhibitor	SUMO1 PPI mod	DNMT1 inh	DNMT1 confirm	DNMT1 interf	others
Cc1ccc(NC(=O)COc2cccc(-n3cnnn3)c2)cc1S(=O)(=O)N1CCOCC1	-5.6	-0.8	0.2	-7.6	4.7	-8.9	.	.
COc1ccc(C(=O)NCC(c2ccccc2)N2CCCC2)cc1S(=O)(=O)N1CCOCC1 (centres undefined)	0.2	0.7	7.0	-1.4	-4.8	-4.9	.	.
Cc1ccc(CNC(=O)C2CCCN(S(=O)(=O)N3CC(C)CC(C)C3)C2)cc1 (centres undefined)	-3.2	-3.0	-0.9	-7.4	-0.8	-0.2	.	.
CN(C)NC1=CC(=[N+]2CCCC2)CC(C)(C)C1	-0.8	1.0	-0.9	-3.0	-2.0	1.6	.	.
O=c1[nH]nc(CNc2ccc(C(F)(F)F)cc2)c2ccccc12	-0.4	6.8	-0.4	4.5	3.7	-0.4	.	.
CCN(CC)C(=O)C1=C(C)N(Cc2ccccc2)C(=O)C(CC(=O)NCc2cccc3ccccc23)C1 (centres undefined)	-0.2	.	0.0	.	-1.4	-3.1	.	.
COc1ccc(Cl)cc1NC(=S)NCCN1CCOCC1	2.6	-9.5	0.7	-5.4	-0.4	-2.0	.	.
CCCNC(=O)C1(C)CCCN(C(=O)c2cc(C)nn2C(C)(C)C)C1 (centres undefined)	-0.6	.	-0.3	.	2.1	0.9	.	.
c1ccc2c(c1)c1c(c3ccccc32)CN2CCCC2C1 (centres undefined)	-4.4	5.0	12.9	22.0	-16.9	54.1*	28.9	0.0	Beacon interf DR=>99
N#Cc1c(SCC(=O)Nc2nncs2)sc2c(O)cc(=O)[nH]c12	38.0	8.0	3.6	80.9*	31.8	70.8*	3.1	-0.6
